# KCNQ1 pot: potentiates or activates the human KCNQ1 potassium channel. 310,000 compounds, 0.35% hits. CHO-K1 KCNQ1, thallium flux FluxOR fluorescence; hits give high values. B-score at 10 µM;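 active = fluorescence ratio B-score, a plate-corrected score, at least three library SD, with initial intensity B-score within 5 SD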
#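 System: Stable KCNQ1 CHO-K1 line | Incubation: 90 min dye loading and 20 min compound exposure, both at room temperature | Measure: Ratio B score | Medium: Assay buffer for compound exposure, DMSO matched across wells | Compound dosing: Single-concentration screen | Probe or stimulus: K+/Tl+ depolarizing stimulus | Measured by: Kinetic FluxOR fluorescence, 10 s baseline plus 110 s post-stimulus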
# hERG protect: shields human hERG channel from block by proarrhythmic agents | 310,000 compounds, 0.51% hits | activation (rescue from dofetilide block), less the hit threshold, % at 10 µM | CHO-hERG, FluxOR thallium flux, dofetilide IC70 present | AID 1511;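 active = activation above the mean of controls blocked by dofetilide plus 5 SD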;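 also: thallium influx through hERG after potassium depolarization seen as dye fluorescence rise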
# KCNQ1 block: blocks the human KCNQ1 potassium channel; B-score at 10 µM; 310,000 compounds, 1.3% hits; CHO-K1 KCNQ1, FluxOR thallium flux fluorescence; hits give high values; P51787;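 active = compounds whose thallium flux B-score, printed positive for inhibition, exceeds three library SD while starting fluorescence stays within three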;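 also: channel opened by potassium depolarization with thallium stimulus after 20 min compound exposure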
# KCNK9 inh: inhibitors of human KCNK9 two-pore domain potassium channel; Q9NPC2; HEK293 KCNK9, FluxOR thallium flux fluorescence; hits give low values; B-score at 10 µM; 310,000 compounds, 1.2% hits; AID 488922;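 active = ratio B-score over 3 SD below the library mean, with starting fluorescence within 5 SD of its mean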;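 also: negative B-score means less thallium flux so channel inhibition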
# KCNK3 block: human KCNK3 channel inhibition, primary screen | O14649 | 340,000 compounds, 0.84% hits | CHO-KCNK3 thallium flux, FluxOR fluorescence; hits give low values | B-score at 10 µM;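 active = B-score under library mean minus 4 SD, starting fluorescence ratio at most library mean plus 5 SD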;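 also: more negative B-score means stronger inhibition of thallium flux through KCNK3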
# Target sequence (O14649 whole entry, looked up): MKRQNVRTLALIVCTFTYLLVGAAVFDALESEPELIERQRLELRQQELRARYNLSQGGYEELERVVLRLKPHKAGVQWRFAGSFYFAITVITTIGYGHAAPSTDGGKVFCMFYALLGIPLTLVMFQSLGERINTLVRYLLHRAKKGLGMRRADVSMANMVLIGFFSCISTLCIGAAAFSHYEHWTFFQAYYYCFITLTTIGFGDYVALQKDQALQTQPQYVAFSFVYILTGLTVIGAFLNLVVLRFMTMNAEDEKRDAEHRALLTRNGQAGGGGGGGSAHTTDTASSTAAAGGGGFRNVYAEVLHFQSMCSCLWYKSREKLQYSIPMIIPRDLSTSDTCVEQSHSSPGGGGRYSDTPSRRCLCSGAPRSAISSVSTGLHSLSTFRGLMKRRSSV
# KCNK9 block conf: human KCNK9 inhibitor confirmation | shares compounds with KCNK9 inh | HEK293 KCNK9 cells, FluxOR thallium flux fluorescence | inhibition, % at 10 µM | 4,900 compounds, 43% hits | AID 492992;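 active = thallium signal inhibited by more than 5 SD of the compound-free buffer control wells, on both duplicate plates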;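 also: 0% = assay buffer control wells without compound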
# Kir21 sel: tests whether KCNK9 modulators also affect mouse Kir2.1. Kir2.1 cells, FluxOR thallium flux fluorescence. shares compounds with KCNK9 inh. 4,900 compounds, 4% hits. inhibition, % at 10 µM;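 active = thallium signal drop more than 5 SD beyond the mean of the no-compound control wells, seen in both duplicate plates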;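 also: signal is fluorescence rise after thallium addition divided by baseline fluorescence; plate controls were assay buffer only for no effect and full block by chlorpromazine control for full effect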
# KCNK9 uninduced: non-induced cell nonspecific activity of KCNK9 modulators; shares compounds with KCNK9 inh; non-induced KCNK9-HEK293, FluxOR thallium flux; inhibition, % at 10 µM; 4,900 compounds, 40% hits;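 active = thallium signal drop beyond 5 SD of the untreated control mean, on both duplicate plates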;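 also: plate controls were buffer only IC0 wells for no effect and SID17386958 at its maximal inhibitory level for full effect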
# An asterisk follows results filed as active; i = inactive; . = no result given. The list is not random: actives were taken first. Their share in the collection is about 3.1%.
SMILES,KCNQ1 pot,hERG protect,KCNQ1 block,KCNK9 inh,KCNK3 block,KCNK9 block conf,Kir21 sel,KCNK9 uninduced
Cn1ccnc1SCC(=O)Nc1cccc2ccccc12,i,-4,i,i,i,.,.,.
Cc1cc(C(=O)COC(=O)c2nn(C)c(=O)c3ccccc23)c(C)n1C,.,.,.,.,i,.,.,.
CCOC(=O)C1(CCCc2ccccc2)CCN(Cc2nccn2CC)CC1,i,-17,i,i,i,i,i,i
Cc1ccc(C2CC2C(=O)NNC(=S)Nc2ccc(Cl)cc2)cc1 (stereo not drawn),i,-16,10*,i,i,i,i,i
CCOc1ccc(/C=C/C(O)=C2/C(=O)NC3(C)CC2c2ccccc2O3)cc1OC (stereo not drawn),i,-2,i,i,i,.,.,.
Cc1cc(/C=C2\C(=N)N3N=C(S(C)(=O)=O)SC3=NC2=O)c(C)n1Cc1ccccc1,i,-5,i,i,i,i,i,i
C=CCN(C(=O)Cn1nc(C)n2c(cc3cc(C)ccc32)c1=O)c1ccccc1,i,-9,i,i,i,.,.,.
CN1c2ccccc2-c2nc3ccccc3n2C1c1cccs1 (stereo not drawn),i,-14,i,-8.6*,i,38%*,i,42%*
CC(=O)C1=C(C)NC(SCC(=O)c2cc(Cl)ccc2Cl)=C(C#N)C1c1ccco1 (stereo not drawn),i,-6,11*,-14*,-14*,74%*,i,35%*
CC(=O)OCC1=C(C(=O)O)N2C(=O)C(NC(=O)c3ccc(F)cc3)C2SC1 (stereo not drawn),i,-4,i,i,i,.,.,.
CC(C)N(C)C1=CC(=O)C(N(C)C(C)C)=CC1=O,.,.,.,.,i,.,.,.
CC(C)C[C@H](NC(=O)c1nc[nH]c1C(=O)NCc1ccc(CNC(=O)OC(C)(C)C)cc1)C(=O)OC(C)(C)C,i,-7,i,-8.8*,i,32%*,i,29%*
O=S(=O)(Nc1nc2ccccc2nc1N1CCc2ccccc2C1)c1ccc(Br)cc1,.,.,.,.,i,.,.,.
CCOC(=O)/C(=N\Nc1ccccc1Cl)N1CCN(c2ccccc2OC)CC1,i,-11,i,-10*,i,32%*,i,29%*
Cc1cccc(N=Cc2cc(Br)cc(Cl)c2O)c1,i,4,i,i,i,.,.,.
CCOc1ncnc2c1oc1nc(CC(C)C)c3c(c12)CC(C)(C)OC3,i,-15,i,i,i,.,.,.
COc1ccc(NS(=O)(=O)c2cccc(C(=O)NNC(=O)NCCCl)c2)cc1,i,-8,i,i,i,.,.,.
COc1ccc(-c2n[nH]c3c2CN(C(=O)c2ccccc2)CC3)cc1,i,-9,i,i,i,i,i,i
Cc1cc(C(=O)NNC(=O)Cc2ccc(Cl)c(Cl)c2)c(C)o1,.,.,.,.,i,.,.,.
O=[N+]([O-])c1ccc(O)c(-c2nc(-c3ccccc3)c(-c3cccs3)[nH]2)c1,i,-19,i,i,i,.,.,.
O=C(CSc1ncnc2sc3c(c12)CCCC3)N1CCC(c2noc3ccc(F)cc23)CC1,i,-22,i,i,i,i,i,i
CCOc1ccccc1OCCOCCOc1ccccc1[N+](=O)[O-],i,-13,i,i,i,i,i,i
CCc1ccccc1NC(=O)/C(C#N)=C\c1ccc(Sc2ccccc2)o1,i,-3,i,-11*,-9.4*,40%*,i,49%*
COc1ccc(NC(=O)C2CCCN2C(=O)OCc2ccccc2)c(OC)c1 (stereo not drawn),.,.,.,.,i,.,.,.
CC(NC(=S)NC(=O)c1ccccc1)c1ccccc1 (stereo not drawn),i,-5,i,i,i,i,i,i
SMILES,KCNQ1 pot,hERG protect,KCNQ1 block,KCNK9 inh,KCNK3 block,KCNK9 block conf,Kir21 sel,KCNK9 uninduced
O=C(Nc1ccncc1)C1CC(=O)N(Cc2ccccc2)C1 (stereo not drawn),.,.,.,.,i,.,.,.
O=C(COC(=O)c1c2c(nc3ccccc13)CCCC2)Nc1ccc2c(c1)OCO2,i,-31,i,-12*,i,48%*,i,i
CC1(c2ccc(OCC#N)cc2)C=C(c2ccc(OCC#N)cc2)n2nc(C(F)(F)F)nc2N1 (stereo not drawn),i,-7,i,-9.2*,i,43%*,i,44%*
CC(C)(C)c1ccc(Cn2c(=N)n(CC(O)c3ccco3)c3ccccc32)cc1 (stereo not drawn),i,-32,9*,-11*,-12*,40%*,43%*,26%*
CCc1ccc(NC(=O)CCC(=O)Nc2nnc(C(F)(F)F)s2)cc1,i,-5,i,i,i,.,.,.
Cc1ccc(S(=O)(=O)NC(C)(C)CN2CCCCC2)cc1,i,-3,i,i,i,.,.,.
Cc1cccc(N(C(=O)c2snc(C(N)=O)c2N)C(C(=O)NCc2ccccc2)c2ccncc2)c1 (stereo not drawn),i,-8,i,i,i,.,.,.
CC(=O)OCCCNc1cc(Sc2nc3ccccc3s2)c2nonc2c1[N+](=O)[O-],i,-11,i,i,i,.,.,.
COC(=O)c1sc(-c2ccc(Cl)cc2)cc1NC(=O)CSCC(=O)O,i,-13,i,i,i,i,i,i
CCN1C(=O)c2cccc3c(NC(=O)c4ccccc4)ccc1c23,i,-2,i,i,i,.,.,.
CCc1ccc(-c2cc(C(=O)NCc3ccccn3)c3ccccc3n2)cc1,i,-16,i,i,i,.,.,.
CCCOc1ccccc1N/C(=N/c1nc(C)cc(C)n1)NC(=O)COc1ccc(OC)cc1,i,-15,10*,-27*,i,77%*,i,41%*
CCc1nnc(NC(=O)c2ccncc2)s1,i,-5,i,i,i,.,.,.
COc1ccccc1N1CCN(C2CCCN(Cc3cccc(O)c3)C2)CC1 (stereo not drawn),i,-7,i,i,i,.,.,.
O=C(Nc1ccc2nccnc2c1)Nc1ccccc1Cl,i,-9,i,i,i,.,.,.
COc1ccc(-c2nnc(NC(=O)c3ccc(S(=O)(=O)N4CCc5ccccc5C4)cc3)o2)cc1,i,-2,i,i,i,i,i,i
COc1cc(NC(=O)COC(=O)c2n[nH]c3ccccc23)c(C)cc1[N+](=O)[O-],i,-3,i,i,i,.,.,.

# Screening results deposited in PubChem by Johns Hopkins Ion Channel Center.
